Where “and” joins values, the source holds several entries; their conditions need not be identical. Identical values can stand only once.
What was measured:
human red blood cells = settings: inhibitor of the general anion transporter; cited from earlier work
[1] = Beagle dog, intravenous, radiolabeled; cited from earlier work
[2] = 24 hour urinary V clearance at steady state; assay type: in vivo, human
Summary of the method: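 Type 2 diabetic patients took VOSO4 orally as tablets with meals, 3 per day, for six weeks. 24 hour urine was collected at steady state, with one to three collections per patient. Urine was analysed directly for total V by Zeeman-corrected GFAAS against a standard curve run the same day. Steady-state urinary V output was taken as the minimum amount absorbed.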

[3] = tested on: patients with type 2 diabetes; assay type: in vivo, human
Summary of the method: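 Patients took placebo, then oral VOSO4 tablets with meals (3/day) for six weeks. They self-monitored blood glucose before meals and at bedtime daily, reported as weekly averages. Two-step euglycemic-hyperinsulinemic clamps were run before and after treatment: overnight low-dose insulin to normalise glucose, then primed-continuous insulin at 0.5 and then 1.0 mU/kg/min, 2 h each. Glucose was checked every 5 min with variable glucose infusion. M was normalised to body mass.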

[4] = Serum total V pharmacokinetics; assay type: in vivo, human
Summary of the method: (§1)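 Diabetic patients were dosed with oral VOSO4 for forty days, followed by a sixteen-day washout, with periodic blood sampling. Total V was measured by GFAAS against a same-day standard curve; serum was run directly and whole blood after extra preparation. Decline was fitted to a one-compartment first-order model using the last dosing day plus three later points, giving k and half time. Accumulation was fitted using the washout k. AUC in (ng/mL)days was calculated for the exposure and decline phases.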

[5] = tested on: patients with type 2 diabetes; settings: two higher dose groups (50, 100 mg V), six weeks; cited from earlier work
[6] = Whole blood total V pharmacokinetics; assay type: in vivo, human
Summary of the method: as §1

[7] = tested on: patients with type 2 diabetes; assay: Adverse symptoms reported during the clinical study; assay type: in vivo, human; settings: doses of V used in this clinical study; not severe enough to drop subjects
[8] = 25 mg V/day oral as VOSO4, group mean
[9] = 50 mg V/day oral as VOSO4, group mean ± SD
[10] = 100 mg V/day oral as VOSO4, group mean ± SD
[11] = patients taking 100 mg V per day
[12] = of the 8 patients receiving 100 mg V/day
[13] = 25 mg V/day oral as VOSO4, 6 weeks, group mean
[14] = 50 mg V/day oral as VOSO4, 6 weeks, group mean ± SD
[15] = 50 mg V/day oral as VOSO4, 6 weeks, individual patient
[16] = 50 mg V/day oral as VOSO4, exposure and decline phases, individual patient
[17] = 100 mg V/day oral as VOSO4, 6 weeks, group mean ± SD
[18] = 100 mg V/day oral as VOSO4, 6 weeks, individual patient
[19] = 100 mg V/day oral as VOSO4, exposure and decline phases, individual patient

CC(=O)/C=C(/C)[O-].CC(=O)/C=C(/C)[O-].[O]=[V+2] [VO(acac)2]
uptake by human red blood cells in the presence of DIDS (human red blood cells): no change

[O]=[V]([O-])([O-])[O-] [vanadate]
half time of single exponential decline (majority of the dose) [1]: 24 h | uptake by human red blood cells in the presence of DIDS (human red blood cells): blocked

O=S(=O)([O-])[O-].[O]=[V+2] [vanadyl sulfate]
Mean Urine [V] at Steady State [2, 8]: 54 ng/mL | Mean Urine [V] at Steady State ([2]; 25 mg V/day oral as VOSO4, individual patient): 60 ng/mL and 47 ng/mL | 24 hour urinary V output at steady state ([2]; 50 mg V group, oral vanadyl sulfate): 0.18 ± 0.24 mg | Mean Urine [V] at Steady State [2, 9]: 59 ± 80 ng/mL | Mean Urine [V] at Steady State ([2]; 50 mg V/day oral as VOSO4, individual patient): 215 ng/mL and 29 ng/mL and 165 ng/mL and 18 ng/mL and 22 ng/mL | 24 hour urinary V output at steady state ([2]; 100 mg V group, oral vanadyl sulfate): 0.97 ± 0.84 mg | Mean Urine [V] at Steady State [2, 10]: 654 ± 705 ng/mL | Mean Urine [V] at Steady State ([2]; 100 mg V/day oral as VOSO4, individual patient): 412 ng/mL and 468 ng/mL and 457 ng/mL and 2199 ng/mL and 207 ng/mL and 703 ng/mL and 135 ng/mL | absorbed fraction of the administered V ([2]; 16 type 2 diabetic patients, oral vanadyl sulfate): about 1% | absorption of the administered dose ([2]; 50 and 100 mg V groups, estimated from steady state urinary output): ≤ 1% | V excreted [2, 11]: approximately 1 mg V per day | absorption of V entering the GI tract [2, 11]: 1% | absorption of V, of the daily dose ([2]; three doses of V used (25, 50, 100 mg/day)): less than 1% | patients with improved responses for all three variables ([3]; of the 5 patients receiving 50 mg V/day): 2 | patients who responded well for all three variables [3, 12]: three | patients who responded well for two variables [3, 12]: four | Pk Serum V [4, 13]: 18.9 ng/mL | SS Serum V [4, 13]: 15.4 ng/mL | Pk Serum V ([4]; 25 mg V/day oral as VOSO4, 6 weeks, individual patient): 16.7 ng/mL and 21.1 ng/mL | Ser V t1/2 [4, 8]: 64.8 h | Pk Serum V [4, 14]: 81.7 ± 40 ng/mL and 81.7 ± 40.5 ng/mL | SS Serum V [4, 14]: 63.1 ± 37.8 ng/mL | Pk Serum V [4, 15]: 125 ng/mL and 87.0 ng/mL and 114 ng/mL and 30.2 ng/mL and 51.7 ng/mL | AUC Serum V [4, 16]: 3538 (ng/mL)days and 1747 (ng/mL)days and 3894 (ng/mL)days and 946 (ng/mL)days and 617 (ng/mL)days | AUC Serum V [4, 9]: 2149 ± 1494 (ng/mL)days | Ser V t1/2 [4, 9]: 113 ± 38.4 h | ratio of serum AUC to whole blood AUC, mean value ([4]; 50 mg dose group): 1.07±0.86 (ng/mL)days | Pk Serum V [4, 17]: 319 ± 268 ng/mL | SS Serum V [4, 17]: 314 ± 178 ng/mL | Pk Serum V [4, 18]: 252 ng/mL and 227 ng/mL and 423 ng/mL and 906 ng/mL and 213 ng/mL and 368 ng/mL and 144 ng/mL | AUC Serum V [4, 19]: 8695 (ng/mL)days and 8328 (ng/mL)days and 15779 (ng/mL)days and 26713 (ng/mL)days and 8041 (ng/mL)days and 11412 (ng/mL)days and 4781 (ng/mL)days | AUC Serum V [4, 10]: 11965 ± 7340 (ng/mL)days | Ser V t1/2 [4, 10]: 110 ± 60 h | ratio of serum AUC to whole blood AUC, mean value ([4]; 100 mg dose group): 1.65±0.32 (ng/mL)days | fold increase in steady state serum V concentration ([4]; 25 to 50 mg dose groups): 4 fold | fold increase in steady state serum V concentration ([4]; 50 to 100 mg dose groups): 5 fold | patients with improved fasting blood glucose [5]: approximately 50% | Pk Blood V [6, 14]: 85 ± 54 ng/mL | SS Blood V [6, 14]: 65 ± 39 ng/mL | Pk Blood V [6, 15]: 163 ng/mL and 26 ng/mL and 109 ng/mL and 50 ng/mL and 75 ng/mL | Bld V t1/2 ([6]; 50 mg V/day oral as VOSO4, decline phase, individual patient): 240 h and 69.6 h and 106 h and 93.6 h and 161 h | AUC Blood V [6, 16]: 3762 (ng/mL)days and 701 (ng/mL)days and 3474 (ng/mL)days and 2025 (ng/mL)days and 1788 (ng/mL)days | AUC Blood V [6, 9]: 2351 ± 1264 (ng/mL)days | Bld V t1/2 [6, 9]: 134 ± 67.2 h | Pk Blood V [6, 17]: 201 ± 200 ng/mL | SS Blood V [6, 17]: 205 ± 164 ng/mL | Pk Blood V [6, 18]: 136 ng/mL and 132 ng/mL and 264 ng/mL and 654 ng/mL and 95 ng/mL and 225 ng/mL | Bld V t1/2 ([6]; 100 mg V/day oral as VOSO4, decline phase, individual patient): 96 h and 103 h and 173 h and 146 h and 50.4 h and 72 h and 209 h | AUC Blood V [6, 19]: 5648 (ng/mL)days and 5863 (ng/mL)days and 10552 (ng/mL)days and 20245 (ng/mL)days and 3741 (ng/mL)days and 6998 (ng/mL)days and 2341 (ng/mL)days | AUC Blood V [6, 10]: 7912 ± 6023 (ng/mL)days | Bld V t1/2 [6, 10]: 122 ± 57.6 h | adverse symptoms [7]: symptoms of gastrointestinal distress

O=S(=O)([O-])[O-].[O]=[V+2] [vanadyl]
half time of single exponential decline (majority of the dose) [1]: 24 h
